In ChEMBL document CHEMBL1151473, “Posaconazole activity against Candida glabrata after exposure to caspofungin or amphotericin B” (2008):
Values after ≈ are worked out from the molar mass of the structure shown. Active and inactive are the calls of the source. The rule behind the calls is not given here.

Experiments:
Candida parapsilosis [1] = assay: Antifungal activity against Candida parapsilosis ATCC 22019 after 48 hrs by broth microdilution method; type: functional; details: Lodderomyces parapsilosis, ATCC 22019, 48 h
Method in brief: (§1)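 CLSI broth microdilution with final drug concentrations […], incubated at 35°C and read spectrophotometrically at 490 nm at 24 and 48 h. MIC is the first concentration giving 50% turbidity reduction versus control, or 90% for amphotericin B. Run in quintuplicate.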

Nakaseomyces glabratus [2] = assay: Antifungal activity against Candida glabrata isolate 4198 after 48 hrs by broth microdilution method; type: functional; method in brief: as §1
Nakaseomyces glabratus [3] = assay: Antifungal activity against Candida glabrata isolate 4205 after 48 hrs by broth microdilution method; type: functional; details: isolate 4205, 48 h; method in brief: as §1
Nakaseomyces glabratus [4] = assay: Antifungal activity against Candida glabrata isolate 4293 after 48 hrs by broth microdilution method; type: functional; method in brief: as §1
Nakaseomyces glabratus [5] = assay: Antifungal activity against Candida glabrata isolate 4370 after 48 hrs by broth microdilution method; type: functional; method in brief: as §1
Nakaseomyces glabratus [6] = assay: Antifungal activity against 2.44 x 10^8 CFU Candida glabrata isolate 4293 infected in CD1 mouse assessed as reduction in fungal burden per kidney pair at 1 mg/kg/day, ip administered from day 1 to day 2 post viral challenge measured on day 3 postinfection; type: functional, organism-based
Method in brief: (§2)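 Male CD1 mice (25 g) made neutropenic with cyclophosphamide 200 mg/kg/day ip on days −4, +1 and +4 postinfection. Infected iv with C. glabrata 4293 in 0.2 ml. Treatment began 24 h postchallenge, with 1 mg/kg/day ip in 0.2 ml. Sacrifice on day 3 or day 7. Kidney pairs homogenized; diluted and undiluted aliquots plated on Sabouraud dextrose agar for CFU. Medians reported; 7–8 mice per group.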

Nakaseomyces glabratus [7] = assay: Antifungal activity against 1.04 x 10^8 CFU Candida glabrata isolate 4293 infected in CD1 mouse assessed as reduction in fungal burden per kidney pair at 1 mg/kg/day, ip administered from day 1 to day 2 post viral challenge measured on day 3 postinfection; type: functional, organism-based; method in brief: as §2
Nakaseomyces glabratus [8] = assay: (§3) Antifungal activity against 2.44 x 10^8 CFU Candida glabrata isolate 4293 infected in CD1 mouse assessed as reduction in […] per kidney pair at 1 mg/kg/day, ip administered from day 1 to day 2 followed by PEG-200 infusion from day 3 to day 6 […] measured on day 7 postinfection relative to control; type: functional, organism-based; method in brief: as §2
Nakaseomyces glabratus [9] = assay: as §3, with “1.04” for “2.44”; type: functional, organism-based; method in brief: as §2
Nakaseomyces glabratus [10] = assay: (§4) Antifungal activity against 2.44 x 10^8 CFU Candida glabrata isolate 4293 infected in CD1 mouse assessed as inhibition of regrowth in fungal burden in kidney at 1 mg/kg/day, ip administered from day 1 to day 2 post viral challenge measured on day 7 postinfection; type: functional, organism-based; method in brief: as §2
Nakaseomyces glabratus [11] = assay: (§5) Antifungal activity against 1.04 x 10^8 CFU Candida glabrata isolate 4293 infected in CD1 mouse assessed as inhibition of regrowth in fungal burden in kidney at 1 mg/kg/day, ip administered from day 1 to day 2 post viral challenge measured on day 7 postinfection; type: functional, organism-based; method in brief: as §2
Nakaseomyces glabratus [12] = assay: as §4, with “day 2 followed by PEG-200 infusion from day 3 to day 6 post viral” for “day 2 post viral”; type: functional, organism-based; method in brief: as §2
Nakaseomyces glabratus [13] = assay: as §5, with “day 2 followed by PEG-200 infusion from day 3 to day 6 post viral” for “day 2 post viral”; type: functional, organism-based; method in brief: as §2
Candida parapsilosis [14] = assay: Antifungal activity against Candida parapsilosis ATCC 22019 after 24 hrs by broth microdilution method; type: functional; details: Lodderomyces parapsilosis, ATCC 22019, 24 h
Method in brief: (§6)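 CLSI broth microdilution, final drug concentrations 0.0078–8 µg/ml. Incubated at 35°C and read at 24 and 48 h by OD490. MIC is the first concentration giving 50% (azole, echinocandin) or 90% (polyene) less turbidity than the drug-free control. Quintuplicate.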

Nakaseomyces glabratus [15] = assay: Antifungal activity against Candida glabrata isolate 4198 after 24 hrs by broth microdilution method; type: functional; method in brief: as §1
Nakaseomyces glabratus [16] = assay: Antifungal activity against Candida glabrata isolate 4205 after 24 hrs by broth microdilution method; type: functional; details: isolate 4205, 24 h; method in brief: as §1
Nakaseomyces glabratus [17] = assay: Antifungal activity against Candida glabrata isolate 4293 after 24 hrs by broth microdilution method; type: functional; method in brief: as §6
Nakaseomyces glabratus [18] = assay: Antifungal activity against Candida glabrata isolate 4370 after 24 hrs by broth microdilution method; type: functional; method in brief: as §1
Nakaseomyces glabratus [19] = assay: Antifungal activity against 2.44 x 10^8 CFU Candida glabrata isolate 4293 infected in CD1 mouse assessed as inhibition of regrowth in fungal burden in kidney at 1 mg/kg/day, ip administered from day 1 to day 2 post viral challenge measured on day 3 postinfection; type: functional, organism-based; method in brief: as §2
Nakaseomyces glabratus [20] = assay: Antifungal activity against 1.04 x 10^8 CFU Candida glabrata isolate 4293 infected in CD1 mouse assessed as inhibition of regrowth in fungal burden in kidney at 1 mg/kg/day, ip administered from day 1 to day 2 post viral challenge measured on day 3 postinfection; type: functional, organism-based; method in brief: as §2

Question: What does the source list for `C[C@@H]1[C@H](O)[C@@H](C)/C=C/C=C/C=C/C=C/C=C/C=C/C=C/[C@H](O[C@@H]2O[C@H](C)[C@@H](O)[C@H](N)[C@@H]2O)C[C@@H]2O[C@](O)(C[C@@H](O)C[C@@H](O)[C@H](O)CC[C@@H](O)C[C@@H](O)CC(=O)O[C@H]1C)C[C@H](O)[C@H]2C(=O)O` [AMPHOTERICIN B]?
Answer: MIC (Candida parapsilosis [1]): 1 µg/mL (≈ 1.08 µM); MIC (Nakaseomyces glabratus [2]): 0.5 µg/mL (≈ 0.541 µM); MIC (Nakaseomyces glabratus [3]): 0.5 µg/mL (≈ 0.541 µM); MIC (Nakaseomyces glabratus [4]): 0.5 µg/mL (≈ 0.541 µM); MIC (Nakaseomyces glabratus [5]): 1 µg/mL (≈ 1.08 µM); Activity (Nakaseomyces glabratus [6]): inactive; Activity (Nakaseomyces glabratus [7]): inactive; Activity (Nakaseomyces glabratus [8]): Active; Activity (Nakaseomyces glabratus [9]): Active; Activity (Nakaseomyces glabratus [10]): inactive; Activity (Nakaseomyces glabratus [11]): inactive; Activity (Nakaseomyces glabratus [12]): inactive; Activity (Nakaseomyces glabratus [13]): inactive

Question: What does the source list for `CC[C@H](C)C[C@H](C)CCCCCCCCC(=O)N[C@H]1C[C@@H](O)[C@@H](NCCN)NC(=O)[C@@H]2[C@@H](O)CCN2C(=O)[C@H]([C@H](O)CCN)NC(=O)[C@H]([C@H](O)[C@@H](O)c2ccc(O)cc2)NC(=O)[C@@H]2C[C@@H](O)CN2C(=O)[C@H]([C@@H](C)O)NC1=O` [CASPOFUNGIN]?
Answer: MIC (Candida parapsilosis [14]): 0.25 µg/mL (≈ 0.229 µM); MIC (Nakaseomyces glabratus [15]): 0.25 µg/mL (≈ 0.229 µM); MIC (Nakaseomyces glabratus [16]): 0.25 µg/mL (≈ 0.229 µM); MIC (Nakaseomyces glabratus [17]): ≤ 0.03 µg/mL; MIC (Nakaseomyces glabratus [18]): 0.125 µg/mL (≈ 0.114 µM); Activity (Nakaseomyces glabratus [6]): inactive; Activity (Nakaseomyces glabratus [7]): inactive; Activity (Nakaseomyces glabratus [8]): Active; Activity (Nakaseomyces glabratus [9]): Active; Activity (Nakaseomyces glabratus [19]): Active; Activity (Nakaseomyces glabratus [20]): Active; Activity (Nakaseomyces glabratus [10]): Active; Activity (Nakaseomyces glabratus [11]): Active
